From PubChem
PAD4 FP inh = blocks human protein arginine deiminase 4; recombinant PAD4, RCA probe fluorescence polarization; inhibition, % at 6.36 µM; actives 0.41% (n = 330,000);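 active = percent inhibition above a cutoff equal to the mean of all tested compounds plus 3 SD, cut at about 15% in these data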;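 also: 0% = PAD4 with RCA probe and DMSO and 100% = probe without PAD4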
Rin1-Abl PPI inh = blocks binding of human Rin1 to Abl; actives 0.4% (n = 360,000); TR-FRET Rin1/Abl binding, biochemical; inhibition, % at 7.35 µM; AID 588664; P00519+Q13671; in the data active = inhibition above about 5%, passing the limit was not always enough
SUMO HTRF inh = SUMOylation inhibition; inhibition, % at 35 µM; actives 0.36% (n = 290,000); HTRF SUMOylation assay, SAE1/SAE2 + UBC9, in vitro; AID 2006; P63279; in the data active = inhibition above about 50%, passing the limit was not always enough; inconclusive = no clear call, values can overlap the other calls
Target sequence (P63279 whole entry, looked up): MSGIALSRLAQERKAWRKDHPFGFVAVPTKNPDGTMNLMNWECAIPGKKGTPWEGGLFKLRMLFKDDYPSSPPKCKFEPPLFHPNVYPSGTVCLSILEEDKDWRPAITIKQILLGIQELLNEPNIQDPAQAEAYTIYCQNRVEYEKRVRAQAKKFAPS
GSTO1 counter = counter-screen for RBBP9 inhibitors: inhibitors of human GSTO1; actives 1.1% (n = 300,000); recombinant GSTO1, activity-based probe fluorescence polarization; inhibition, % at 5.96 µM; P78417;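 active = inhibition above the campaign mean inhibition plus 3 SD, cut at about 35% in these data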;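 also: 0% = GSTO1-1 with DMSO and 100% = wells lacking GSTO1-1 enzyme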
Target sequence (P78417 whole entry, looked up): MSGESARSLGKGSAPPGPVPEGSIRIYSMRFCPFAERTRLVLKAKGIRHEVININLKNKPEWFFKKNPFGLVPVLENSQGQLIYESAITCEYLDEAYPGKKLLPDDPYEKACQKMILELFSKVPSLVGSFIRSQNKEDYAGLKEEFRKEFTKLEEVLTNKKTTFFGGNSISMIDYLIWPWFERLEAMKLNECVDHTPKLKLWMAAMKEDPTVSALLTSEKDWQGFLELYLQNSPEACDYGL
UBC13 inh = human UBC13 polyubiquitination inhibition. actives 0.47% (n = 330,000). inhibition, % at 20 µM. UBC13 polyubiquitin chain formation, TR-FRET. P61088; in the data active = inhibition above about 45%, passing the limit was not always enough; inconclusive = no clear call, values can overlap the other calls
Target sequence (P61088 whole entry, looked up): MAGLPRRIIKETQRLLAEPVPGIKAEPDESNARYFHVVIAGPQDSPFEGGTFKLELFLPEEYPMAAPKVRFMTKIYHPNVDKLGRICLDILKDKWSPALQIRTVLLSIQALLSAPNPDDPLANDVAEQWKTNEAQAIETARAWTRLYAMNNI
Apaf1 inhib = blocks human Apaf-1 apoptosome activity. inhibition, % at 20 µM. reconstituted apoptosome caspase-3 activity, DEVD-Rh110 fluorescence. actives 0.71% (n = 330,000). AID 489030; active = inhibition of at least 40% at 20 µM;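 also: plate controls were DMSO wells for no effect and DEVD-CHO caspase inhibitor wells for full effect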
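Assay system: Apoptosome proteins | Medium: pH 7.5 Hepes buffer with CHAPS, BSA, DTT | Also added: Cytochrome c and DEVD-Rh110 substrate | Times: 30 min plus 50 min, RT | Detection: Rhodamine 110 fluorescence at Ex 480/Em 540 nm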
Apaf-1 inh conf = Apaf-1 inhibition, single-dose confirmed; shares compounds with Apaf1 inhib; reconstituted apoptosome, caspase-3 DEVD-Rh110 fluorescence; inhibition, % at 20 µM; actives 25% (n = 1,800); AID 504614;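 active = mean inhibition of at least 40% at 20 µM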;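 also: plate controls were DMSO wells for no effect and DEVD-CHO caspase inhibitor control wells for full effect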
Rh110 interf inh = interferes with Rh110 fluorescence, flagging false Apaf-1 inhibitors; shares compounds with Apaf1 inhib; Rh110 fluorescence interference, quenched caspase reaction; activation (fluorescence interference), % at 20 µM; 1,800 tested, under 10 active;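 active = signal rise of 40% or more at 20 µM, treated as a fluorescence artifact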
Fluor interf inh = shows fluorescence interference in the Apaf-1 inhibitor assay format; fluorescence interference counterscreen, Apaf-1 assay format; 460 tested, under 10 active; IC50, µM; shares compounds with Apaf1 inhib; call rule not given here
Active calls of the source: *; u = inconclusive; x = not tested or not shown; ! = a repeat was not active. Shown are actives, neighbours in structure and some others; about 2.2% of the full set was active somewhere.

SMILES	PAD4 FP inh	Rin1-Abl PPI inh	SUMO HTRF inh	GSTO1 counter	UBC13 inh	Apaf1 inhib	Apaf-1 inh conf	Rh110 interf inh	others
CC1=C(C(=O)N(C)C)CC(CC(=O)NC2CCCC2)C(=O)N1CCC1=CCCCC1 (configuration not stated)	x	-4	x	x	x	x	x	x
CCCCCCSc1cccc(-c2nc3cc(C)ccn3c2NCc2ccccc2)c1	0	3	x	0	10	40*	21	11
COc1ccc(NC(=O)COc2ccc(/C=C/c3cc[n+](C)cc3)cc2OC)cc1	-2	-5	42	4	2	1	x	x
CN(Cc1ccccc1)c1oc(-c2ccco2)nc1C#N	5	-1	13	-3	6	41*	15	-3
c1ccc2c(c1)CCN(C1=Nc3cccc4cccc1c34)C2	x	-3	18	x	-33	43*	10	5
COc1ccc(NC(=O)c2cc(-c3ccncc3)nc3ccc(Br)cc23)cc1OC	-9	8.8*	32	7	18	45*	12	8
S=c1[nH]nc(-c2cc(-c3ccccc3)n[nH]2)n1/N=C/c1ccc(Cl)cc1	6	-2	46	-12	-28	19	x	x
CCC(CO)Oc1cc(NCc2cccc(Cl)c2)c2ncn(C(C)C)c2c1 (configuration not stated)	-11	1	x	x	7	73*	37	9
O=C(NCCCn1ccnc1)c1noc2c1CCc1ccccc1-2	-1	0	25	29	-2	47*	40	2
Cc1c(C(=O)N(C)CCOc2ccccc2)oc2c(Cl)cccc12	1	3	x	x	17	45*	38	12
O=C(O)c1ccc(NC2=C/C(=N/S(=O)(=O)c3ccccc3)c3ccccc3C2=O)cc1	x	2	u	x	-149	96*	97*	-1	Fluor interf inh=>100
COc1ccc2c(c1)c(/C=N/Nc1nc3ccccc3[nH]1)c(C)n2C	4	-1	-37	-5	2	43*	20	15
CCN(CC)C(=O)[C@H]1CC(CC(=O)NC/C=C(\C)CCC=C(C)C)C(=O)N2CCc3c([nH]c4ccc(OC)cc34)[C@]12C (some centres not stated)	-1	2	x	x	x	42*	24	10
CCN1CCc2c(sc(NC(=O)c3ccc(C(=O)c4ccccc4)cc3)c2C(N)=O)C1	-5	-2	8	-35	20	44*	21	10
CCCCc1c(C)c(C#N)c2[nH]c3ccccc3n2c1=O	-6	-6	14	-142	-9	45*	50*	7	Fluor interf inh=>100
CC(C)C[C@@H](C(=O)NC1CCN(Cc2ccccc2)CC1)N1C(=O)N2CCc3c([nH]c4ccccc34)[C@@]2(C)C1=O	5	0	-12	-5	35	45*	17	-1
O=C(COC(=O)c1ccc([N+](=O)[O-])s1)NNC(=O)c1ccccc1	12	0	x	x	-25	41*	37	-2
COC(=O)c1c(NC(=O)c2ccccc2)sc2c1CC(C)(C)NC2(C)C	2	0	5	-2	28	10	x	x
Cc1ccc(S(=O)(=O)N(C)C)cc1NC(=O)c1ccccc1SCC(=O)N1CCCC1	1	3	x	x	28	41*	36	9
Cc1cc(C)c(S(=O)(=O)/N=C2\C=C(NS(=O)(=O)c3ccccc3)C(=O)c3ccccc32)c(C)c1	-19	1	19	60*	-107	64*	48*	-1	Fluor interf inh=>100
CC(=O)Nc1ccc(OCC(O)CN2CCN(S(=O)(=O)c3ccc(NC(C)=O)cc3)CC2)cc1 (configuration not stated)	1	1	-6	-8	0	-21	x	x
Cc1ccc(S(=O)(=O)N2C[C@H]3C(=O)C[C@@H](c4ccccc4F)N(S(=O)(=O)c4ccc(C)cc4)[C@H]3C[C@H]2c2cccc3ccccc23)cc1	x	-8	x	x	x	x	x	x
Nc1ccc(Br)c2cccnc12	-17	2	80	11	-41	85*	46*	-1	Fluor interf inh=>100
COc1ccc(S(=O)(=O)N2CCC(C(N)=O)CC2)cc1C(=O)N1CCCCCC1	3	-1	3	2	1	6	x	x
COc1cc(C2C(C#N)=C(C)NC3=C2C(=O)c2ccccc23)cc(OC)c1OC (configuration not stated)	2	-5	7	5	-2	54*	28	11
SMILES	PAD4 FP inh	Rin1-Abl PPI inh	SUMO HTRF inh	GSTO1 counter	UBC13 inh	Apaf1 inhib	Apaf-1 inh conf	Rh110 interf inh	others
CC(C)(CO)CNC(=O)CC1C(=O)NCCN1CC(c1ccccc1)c1ccccc1 (configuration not stated)	-5	1	23	1	-4	5	x	x
COc1cccc(-n2nnc3c(=O)n(CC(=O)N4CCC(C)CC4)cnc32)c1	5	2	10	-9	5	-17	x	x
Cc1nc(C)c(C(=O)OCC(=O)N(C)c2ccccc2)s1	x	-3	x	x	-8	-3	x	x
CN(C)S(=O)(=O)c1cccc(NC(=O)COC(=O)/C=C/c2ccco2)c1	1	2	9	0	-7	95*	6	1
COc1ccc(S(=O)(=O)Oc2ccc3cccc(N)c3c2)cc1	-17	-8	x	7	-89	88*	13	13
CC(C)C(C(=O)O)N1C(=O)/C(=C/C=C/c2ccco2)SC1=S (configuration not stated)	-5	4	76*	25	u	46*	48*	6	Fluor interf inh=>100
O=C1CC(Nc2ccc3ccccc3c2)C(=O)N1Cc1ccccc1 (configuration not stated)	1	3	-11	-4	6	19	x	x
C/C(CC(=O)Nc1c(C)cc(C)cc1C)=N\NC(=O)Cc1ccccc1	5	4	-12	-1	2	5	x	x
O=C(OCC(=O)N1CCN(S(=O)(=O)c2ccccc2)CC1)c1ccc([N+](=O)[O-])o1	-13	5	15	14	8	80*	18	10
COC(=O)C1=C(C)N(Cc2ccccc2)C(=NCCc2c[nH]c3ccccc23)N[C@H]1c1ccccc1	2	4	x	x	38	69*	33	4
CCc1cc(C(=O)Cc2cnn(-c3ccccc3)c2)c(O)cc1O	1	-2	11	-11	9	1	x	x
